Activity calls are given as the source filed them. No cut-off for these calls is given here.
Key:
[1] = Inhibition of adenylosuccinate synthase at 1:1 aspartate to compound ratio
[2] = Inhibition of adenylosuccinate synthase at 10 mM
Method in brief: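 Recombinant His-tagged AdSS (pMOB45 in E. coli BL21(DE3), IPTG-induced at 18 °C, IMAC-purified); 2.0 µg per 100 µl reaction in 20 mM Hepes pH 7.5, 50 µM IMP, 25 µM GTP, 500 µM MgCl2, 10 mM test compound. Started at room temperature with 100 or 500 µM aspartate, frozen after 5 min. Adenylosuccinate quantified by HPLC (266 nm, pH 4.4 phosphate/PIC A/methanol), peak areas over three runs.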

[3] = Inhibition of adenylosuccinate synthase at 5:1 aspartate to compound ratio

Row | inhibition [1] | inhibition [2] | inhibition ([3]; concentration not given here) [%] | inhibition [3] | inhibition ([1]; concentration not given here) [%] | SMILES
1 | inactive | Active | 80 |  |  | O=CN(O)CC(=O)O
2 | inactive |  |  | inactive |  | O=C(O)CNO
3 | inactive |  |  | inactive |  | CC(CCC(=O)O)NO (centres undefined)
4 | inactive |  |  | inactive |  | O=C(O)CCCNO
5 | Active |  |  | inactive |  | CCC(C(=O)O)N(O)C=O (centres undefined)
6 | inactive |  |  | inactive |  | O=CN(O)CCC(=O)O
7 |  |  |  |  | 60 | O=CN(O)C(CCC(=O)O)C(=O)O (centres undefined)
8 | inactive |  |  | inactive |  | CC(CCC(=O)O)N(O)C=O (centres undefined)
9 | inactive |  |  | inactive |  | O=CN(O)CCCCC(=O)O
10 |  |  | 50 |  | 90 | CC(C(=O)O)N(O)C=O (centres undefined)
11 |  |  |  |  | 30 | O=CN(O)C(CC(=O)O)C(=O)O (centres undefined)
12 | inactive |  |  | inactive |  | O=CN(O)CCCC(=O)O
13 | inactive |  |  | inactive |  | O=C(O)CCNO
14 | Active |  |  | inactive |  | CCC(C)C(C(=O)O)N(O)C=O (centres undefined)
15 | Active |  |  | inactive |  | CCCC(C(=O)O)N(O)C=O (centres undefined)

Source: ChEMBL document CHEMBL1641561, “Evaluation of hadacidin analogues” (Bioorg Med Chem Lett, 2011)
